Experimental data: paper PMC12297293 (Nature Communications, 2025)
Where a chain is given by its changes, count along the chain named. Where a name gives a salt, the structure may show the parent alone. Read-outs that look alike come from different tables or passages of the source.

How the values were obtained:
human GMPK = molecular target: T1, human GMPK (Homo sapiens, UniProt Q16774); assay: NMR chemical shift perturbation titration; format: binding
T1 sequence (Q16774 1-197): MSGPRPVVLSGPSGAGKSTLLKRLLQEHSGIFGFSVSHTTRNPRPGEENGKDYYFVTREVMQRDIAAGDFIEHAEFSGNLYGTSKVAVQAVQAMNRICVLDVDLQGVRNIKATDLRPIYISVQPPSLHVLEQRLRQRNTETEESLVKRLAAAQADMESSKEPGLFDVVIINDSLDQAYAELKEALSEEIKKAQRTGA
How it was run: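 15N-GMPK was expressed in M9 medium with 0.5 mM IPTG at 16 °C for 20 h, then diluted to 50–100 μM in 20 mM HEPES, 150 mM NaCl, pH 7.5, 10% D2O. 1H-15N HSQC at 298 K, 700 MHz with cryoprobe. Assignments transferred from BMRB 27151; overlapped peaks excluded. Chemical shift perturbations globally fitted to a one-site model with Kd shared across residues.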

GMPK R148A mutant = molecular target: T2, GMPK R148A mutant (Homo sapiens, UniProt Q16774, R148A); assay: ITC binding, GMPK R148A; conditions: R148A vs wild type
T2 sequence (Q16774 1-197 R148A): T1 sequence (Q16774 1-197) with R148A
How it was run: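 Mutant made by homologous recombination and Sanger-verified, then expressed in E. coli Rosetta (DE3). Purified by Ni column, ULP1 cleavage of the SUMO tag and SEC (20 mM HEPES, 150 mM NaCl, pH 7.5). ITC at 25 °C with 50 μM protein in the cell and 1.25 or 2.5 mM GMP in the syringe. Injections: 1 μL, then 19 × 2 μL.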

human GMPK wild type [1] = molecular target: T3, human GMPK wild type (Homo sapiens, UniProt Q16774); assay: ITC binding of nucleotides to wild-type GMPK
T3 sequence (Q16774 1-197): T1 sequence (Q16774 1-197)
How it was run: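 ITC at 25 °C with recombinant human GMPK: SUMO-tagged, expressed in E. coli Rosetta (DE3), Ni-purified, tag cut with ULP1, then SEC. Both partners were in 20 mM HEPES pH 7.5 with 150 mM KCl. Cell held 50 μM GMPK; syringe held 1 mM GMP. One 1 μL injection was followed by 19 × 2 μL injections. Triplicate experiments.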

GMPK-ATPγS mixture = molecular target: T4, GMPK-ATPγS mixture (Homo sapiens, UniProt Q16774); assay: ITC of GMP into GMPK-ATPγS mixture; conditions: GMP binding after prior incubation of ATPγS
T4 sequence (Q16774 1-197): T1 sequence (Q16774 1-197)
How it was run: (§1)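 GMP titrated into a preformed nucleotide–enzyme mixture by ITC at 25 °C. Cell held 50 μM recombinant human GMPK premixed with 0.5 mM ADP or ATPγS. Syringe held 2 or 2.5 mM GMP. One 1 μL injection, then 19 × 2 μL. Fitted Kd reported.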

GMPK-ADP mixture = molecular target: T5, GMPK-ADP mixture (Homo sapiens, UniProt Q16774); assay: ITC of GMP into GMPK-ADP mixture; conditions: GMP binding after incubation of ADP
T5 sequence (Q16774 1-197): T1 sequence (Q16774 1-197)
How it was run: as §1

human GMPK wild type [2] = molecular target: T3, human GMPK wild type; assay: NADH-dependent enzyme activity assay, wild-type GMPK; format: biochemical

Nc1ncnc2c1ncn2[C@@H]1O[C@H](CO[P@](=O)(O)O[P@](=O)(O)O[P@@](=O)(O)S)[C@@H](O)[C@H]1O [ATPγS, reference compound]
Kd (human GMPK): 30 µM

Nc1nc2c(ncn2[C@@H]2O[C@H](COP(=O)(O)O)[C@@H](O)[C@H]2O)c(=O)[nH]1 [GMP]
weakening of GMP binding by R148A mutagenesis (GMPK R148A mutant): 1.7 fold
Kd (human GMPK wild type [1]; GMP binding to GMPK without prior incubation): 32 µM
Kd (human GMPK wild type [1]; read-out: Mean Kd, GMP into GMPK, 150 mM KCl, triplicate experiments): 7.1 µM
Kd (GMPK-ATPγS mixture): 170 µM
Kd (GMPK-ADP mixture): 60 µM

[Cl-].[K+] [KCl, potassium chloride]
decrease of kcat at 150 mM relative to 10 mM (human GMPK wild type [2]; 150 mM vs 10 mM potassium ions): 1.5 fold
K+ concentration at which the initial reaction rate reached its maximum (human GMPK wild type [2]; saturating substrate conditions): about 7.5 mM

O=S(=O)(O)O [sulfate ions, sulfate ion]
Kd (human GMPK; read-out: Kd from NMR titration, binding to the p-loop region of GMPK): 5600 µM
mode of inhibition (human GMPK wild type [2]; Michaelis-Menten curves for ATP under 1, 5 and 10 mM SO4 2-): competitive inhibitor of ATP
